Source: ChEMBL document CHEMBL1156109, “Synthesis and antioxidant properties of dendritic polyphenols” (Bioorg Med Chem Lett, 2009)
The source made the active and inactive calls. The calls are words filed in the database; no cut-off is given here.

What was measured:
[1] = Antioxidant activity assessed as inhibition of AAPH-induced lipid peroxidation in human plasma LDL after 18 hrs by gel electrophoresis; type: functional, cell-free
In short: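 LDL oxidized with 10 mM AAPH for 18 h at 37 °C, with or without antioxidant. Azo initiator used instead of Cu2+ so that metal pro-oxidant effects are avoided. Read-out is anodic migration on agarose gel, with AAPH-oxidized LDL set as 100% migration.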

[2] = Antioxidant activity against linoleic acid assessed as inhibition of beta-carotene bleaching after 180 mins; type: functional
In short: (§1)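 Linoleic acid/β-carotene emulsion held at 50 °C for 180 min with antioxidant across a range of concentrations. Bleaching of β-carotene followed as A470. % A470 = (sample A470 at 180 min / at 0 min ×100) minus the same ratio for a no-antioxidant control.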

[3] = Antioxidant activity assessed as protection against AAPH-induced pBR322 plasmid DNA strand open circular form at 0.35 to 45 uM after 4 hrs by agarose gel electrophoresis; type: functional
In short: (§2)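 pBR322 plasmid DNA incubated with AAPH (final 10 mM) at 37 °C for 4 h, with or without antioxidant at final 0.35–45 μM. Agarose electrophoresis then compares supercoiled and open circular band intensities with a no-AAPH control.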

[4] = system: Radical scavenging activity; experiment: Antioxidant activity assessed as DPPH free radical scavenging activity within 10 mins; type: functional
[5] = Antioxidant activity against linoleic acid assessed as inhibition of beta-carotene bleaching at 12 uM after 180 mins; type: functional; set-up: scale not given: the % may be the effect or the level left; in short: as §1
[6] = Prooxidant effect on Cu2+-induced pBR322 DNA damage at 0.35 to 45 uM after 1 hr; type: functional
In short: (§3)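 Pro-oxidant test: pBR322 plasmid incubated with 10 μM Cu2+ at 37 °C for 1 h with compound at final 0.35–45 μM. DNA damage judged by agarose gel electrophoresis.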

[7] = Antioxidant activity assessed as protection against AAPH-induced pBR322 plasmid DNA strand open circular form at >= 45 uM after 4 hrs by agarose gel electrophoresis; type: functional; in short: as §2
[8] = Prooxidant effect on Cu2+-induced pBR322 DNA damage at 25 to 45 uM after 1 hr; type: functional; settings: 23 and 45 uM; in the assay text read “23 and 45 uM” for “25 to 45 uM”; in short: as §3
[9] = Antioxidant activity assessed as protection against AAPH-induced pBR322 plasmid DNA strand open circular form at 11 to 45 uM after 4 hrs by agarose gel electrophoresis; type: functional
In short: (§4)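 pBR 322 plasmid DNA incubated with AAPH (10 mM final) at 37 °C for 4 h, with or without antioxidant (0.35-45 μM final). Samples then run on agarose electrophoresis. Protection was judged from the supercoiled (S) band intensity against a control without AAPH. AAPH converts the DNA to the open circular (O) form.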

[10] = Antioxidant activity assessed as protection against AAPH-induced pBR322 plasmid DNA strand open circular form at <5 uM after 4 hrs by agarose gel electrophoresis; type: functional; in short: as §4
[11] = Prooxidant effect on Cu2+-induced pBR322 DNA damage at 3 to 45 uM after 1 hr; type: functional
[12] = Antioxidant activity assessed as protection against AAPH-induced pBR322 plasmid DNA strand open circular form at 5 uM after 4 hrs by agarose electrophoresis; type: functional; in short: as §4
[13] = system: Radical scavenging activity; experiment: Antioxidant activity assessed as DPPH free radical scavenging activity within 1 mins; type: functional

With COc1cc(CN(Cc2ccc(CN(Cc3cc(I)c(O)c(OC)c3)Cc3cc(I)c(O)c(OC)c3)cc2)Cc2cc(I)c(O)c(OC)c2)cc(I)c1O the Activity [1] was “Dose-dependent effect”, the Activity [2] was “Active” and the Activity [3] was “inactive”.

With COc1cc(C=O)ccc1O [VANILLIN] the IC50 [4] was greater than 100 µM, the Activity [1] was “inactive” and the Activity [5] was less than 5%. The Activity [6] was “inactive”.

For COc1cc(CN(Cc2ccc(CN(Cc3ccc(O)c(OC)c3)Cc3ccc(O)c(OC)c3)cc2)Cc2ccc(O)c(OC)c2)ccc1O, the Activity [1] was “Dose-dependent effect”, the Activity [2] was “Active” and the Activity [7] was “Active”. For the same compound, the Activity [8] was “Active”.

For COc1cc(CN(Cc2ccc(CN(Cc3cc(OC)c(O)c(OC)c3)Cc3cc(OC)c(O)c(OC)c3)cc2)Cc2cc(OC)c(O)c(OC)c2)cc(OC)c1O, the Activity [1] was “Dose-dependent effect”, the Activity [2] was “Active” and the Activity [9] was “Active”. The Activity [10] was “inactive”, the Activity [11] was “Active” and the Activity [12] was “Active”.

In the case of O=c1c(O)c(-c2ccc(O)c(O)c2)oc2cc(O)cc(O)c12, the Activity [9] is reported as “Active”, the Activity [10] is reported as “inactive” and the Activity [11] is reported as “Active”. The Activity [12] was “inactive”.

Work on NCc1ccc(CN)cc1 yielded an Activity [5] of 16%.

For Cc1c(C)c2c(c(C)c1O)CCC(C)(C(=O)O)O2 (centres undefined) [TROLOX], the Activity [6] was “Active”, the IC50 [13] was 27.6 µM and the Activity [3] was “inactive”.

With COc1cc(C=O)cc(OC)c1O [SYRINGALDEHYDE] the IC50 [4] was greater than 100 µM, the Activity [1] was “inactive” and the Activity [5] was 12%. For the same compound, the Activity [6] was “inactive”.
